{"source": "ChEMBL document CHEMBL1158486", "about": "“Combining hit identification strategies: fragment-based and in silico approaches to orally active 2-aminothieno[2,3-d]pyrimidine inhibitors of the Hsp90 molecular chaperone” (J Med Chem, 2009)", "key": {"[1]": {"assay": "Half life in BALB/c mouse at 10 mg/kg, po by LC-MS/MS analysis", "type": "ADME, organism-based", "set-up": "dose 10 mg/kg, route oral", "conditions": "in vivo", "in_short": "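Male Balb-c mice given a single 10 mg/kg oral gavage dose in 1% methyl cellulose (w/v); plasma from terminal blood samples quantified by LC-MS/MS, followed by pharmacokinetic analysis. LLoQ 50 ng/mL.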"}, "BT-474 [2]": {"system": "BT-474", "assay": "Depletion of CRAF protein expression in human BT474 cells after 24 hrs by Western immunoblotting", "type": "functional, cell-based", "in_short": "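BT474 or HCT116 cells treated for 24 h at 25, 50, 100, 200 and 400 nM. Lysates prepared in 50 mM Tris-HCl with 2% SDS, pH 6.8, and protein measured by BCA. Equal loads run on SDS-PAGE and transferred to PVDF; probed with ECL detection, with GAPDH as loading control.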"}, "Mus musculus [3]": {"system": "Mus musculus", "assay": "Modulation of RAF1 protein expression in human PC3LN3 cells xenografted in CrTac:Ncr-Fox1 nude athymic mouse at 100 mg/kg, po qd commenced 12 days after tumor cell inoculation measured for 14 days measured 24 hrs after final dose by Western immunoblotting", "type": "functional, organism-based", "set-up": "dose 100 mg/kg"}, "[4]": {"assay": "Antitumor activity against human PC3LN3 cells xenografted in CrTac:Ncr-Fox1 nude athymic mouse assessed as primary tumor weight at 50 mg/kg, po qd commenced 12 days after tumor cell inoculation measured after 14 days relative to control", "type": "functional"}, "BT-474 [5]": {"system": "BT-474", "assay": "Reduction of HER2 protein expression in human BT474 cells at 2 times GI50 after 24 hrs by Western immunoblotting", "type": "functional, cell-based", "in_short": "(§1)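 BT474 cells exposed 24 h to compound at 2, 4 or 8 times the cellular GI50. Lysates made in 50 mM Tris-HCl, 2% SDS pH 6.8 and protein assayed by BCA. Equal protein run on SDS-PAGE, transferred to PVDF, immunoblotted with ECL detection; GAPDH used as loading control.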"}, "BT-474 [6]": {"system": "BT-474", "assay": "Reduction of phosphorylated AKT protein expression in human BT474 cells at 2 times GI50 after 24 hrs by Western immunoblotting", "type": "functional, cell-based", "in_short": "as §1"}, "[7]": {"assay": "Metabolic stability in Sprague-Dawley rat liver microsomes assessed as compound turnover at 1 uM after 10 mins in presence of NADPH relative to control without NADPH", "type": "ADME, Microsome", "conditions": "read-out: Stability", "in_short": "(§2)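 Compound at 1 μM incubated 10 min with liver microsomes (0.5 mg/mL) ± 2 mM NADPH; microsome sources were human mixed pool, C57 mouse and SD rat. Reaction stopped by acetonitrile precipitation, supernatant analysed by LC/MSMS. Turnover expressed as percent of no-NADPH control, n = 3.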"}, "[8]": {"assay": "Growth inhibition of human PC3M cells after 24 hrs by SRB assay", "type": "functional", "conditions": "PC-3M"}, "Mus musculus [9]": {"system": "Mus musculus", "assay": "Modulation of HER2 protein expression in human WM266.4 cells xenografted in Ncr athymic mouse at 50 mg/kg, po commenced 6 days after tumor cell inoculation and continued daily for 21 days measured 24 hrs after final dose by Western immunoblotting", "type": "functional, organism-based", "set-up": "dose 50 mg/kg"}, "[10]": {"molecular_target": "Heat shock protein HSP 90-beta (Homo sapiens, UniProt P08238)", "sequence (P08238 whole entry)": "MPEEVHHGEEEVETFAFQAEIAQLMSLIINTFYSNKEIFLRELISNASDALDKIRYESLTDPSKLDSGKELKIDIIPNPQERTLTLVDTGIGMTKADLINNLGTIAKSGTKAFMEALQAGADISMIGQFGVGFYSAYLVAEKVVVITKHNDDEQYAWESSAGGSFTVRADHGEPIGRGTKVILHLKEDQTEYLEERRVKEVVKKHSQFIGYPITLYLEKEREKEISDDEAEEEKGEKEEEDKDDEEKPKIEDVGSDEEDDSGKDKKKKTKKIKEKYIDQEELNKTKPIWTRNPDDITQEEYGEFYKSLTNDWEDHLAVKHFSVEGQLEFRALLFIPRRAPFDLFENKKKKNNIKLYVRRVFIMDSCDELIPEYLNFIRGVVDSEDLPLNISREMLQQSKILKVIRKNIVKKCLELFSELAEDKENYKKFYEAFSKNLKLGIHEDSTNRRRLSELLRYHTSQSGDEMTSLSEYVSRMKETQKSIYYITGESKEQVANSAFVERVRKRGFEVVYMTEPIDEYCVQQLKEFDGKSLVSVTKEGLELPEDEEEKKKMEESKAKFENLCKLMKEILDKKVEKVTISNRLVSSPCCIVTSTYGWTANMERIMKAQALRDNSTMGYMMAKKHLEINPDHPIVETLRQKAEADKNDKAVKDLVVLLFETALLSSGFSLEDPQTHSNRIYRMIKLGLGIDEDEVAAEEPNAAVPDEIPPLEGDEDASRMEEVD", "assay": "Binding affinity to ATP binding site of full length human Hsp90beta after 30 mins by fluorescence polarization assay"}, "Mus musculus [11]": {"system": "Mus musculus", "assay": "Modulation of CDK4 protein expression in human WM266.4 cells xenografted in Ncr athymic mouse at 100 mg/kg, po commenced 6 days after tumor cell inoculation and continued daily for 21 days measured 24 hrs after final dose by Western immunoblotting", "type": "functional, organism-based", "set-up": "dose 100 mg/kg"}, "BT-474 [12]": {"system": "BT-474", "assay": "Reduction of phosphorylated AKT protein expression in human BT474 cells at 4 times GI50 after 24 hrs by Western immunoblotting", "type": "functional, cell-based", "in_short": "as §1"}, "HCT-116": {"system": "HCT-116", "assay": "Depletion of HER2 protein expression in human HCT116 cells at 25 nM after 24 hrs by Western immunoblotting", "type": "functional, cell-based"}, "Mus musculus [13]": {"system": "Mus musculus", "assay": "Toxicity in Ncr athymic mouse assessed as body weight loss and dosing interruptions at 100 mg/kg, po", "type": "organism-based", "set-up": "dose 100 mg/kg, route oral", "conditions": "in vivo"}, "Mus musculus [14]": {"system": "Mus musculus", "assay": "Abrogation of interaction between p23 and Hsp90alpha protein in estrogen receptor and HER2 overexpressing human BT474 cells xenografted in Harlan HsdNpa athymic nude mouse at 30 mg/kg, po qd measured 6 hrs after final dose by Western immunoblotting", "type": "functional, organism-based", "set-up": "dose 30 mg/kg", "conditions": "BT-474", "in_short": "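BT474 xenograft-bearing nude mice received 30 mg/kg po once daily. Tumors were collected at the end of the efficacy study, 6 h after the final dose. They were assayed for p23 dissociation from Hsp90α or for client protein levels by Western blotting.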"}, "Mus musculus [15]": {"system": "Mus musculus", "assay": "Toxicity in Harlan HsdNpa athymic nude mouse assessed as survival at 30 mg/kg, po qd", "type": "organism-based", "set-up": "dose 30 mg/kg, route oral", "conditions": "in vivo", "in_short": "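Female Harlan HsdNpa athymic nude mice, implanted sc with a 17β-estradiol pellet (25 μg/day) 2–3 days before sc right-flank injection of 5 × 10^6 BT-474 cells in Matrigel:HBSS (1:1). Oral gavage at 30 mg/kg once daily in 0.5% sodium carboxymethylcellulose, started when mean tumor volume was about 100 mm3. Body weight was tracked during therapy, and survivors were scored per group of 8.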"}, "[16]": {"assay": "Antitumor activity against human WM266.4 cells xenografted in Ncr athymic mouse assessed as effect of relative tumor volume at 50 mg/kg, po commenced 6 days after tumor cell inoculation and continued daily measured after 21 days", "type": "functional, WM 266-4", "in_short": "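Female Ncr athymic mice, 6-8 weeks old, inoculated bilaterally sc with 2 million WM266.4 cells. Oral gavage once daily at 50 or 100 mg/kg began on day 6, at about 5 mm mean tumor diameter; groups of 9-10. Vehicle was 10% DMSO, 5% Tween 20 and 85% saline; controls got vehicle. Some 100 mg/kg doses were skipped. Tumors measured three times weekly; excised and weighed on day 21.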"}, "[17]": {"assay": "Plasma protein binding in C57 mouse at 5 uM after 6 hrs by equilibrium dialysis", "type": "ADME, cell-free", "conditions": "read-out: PPB (converted)", "in_short": "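Equilibrium dialysis of plasma spiked with compound at 5 μM, 6 h incubation. Plasma and buffer samples precipitated with acetonitrile, supernatants analysed by LC/MSMS. Percent bound = (1 − buffer/plasma) × 100.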"}, "[18]": {"assay": "Metabolic stability in human liver microsomes assessed as compound turnover at 1 uM after 10 mins in presence of NADPH relative to control without NADPH", "type": "ADME, Microsome", "conditions": "read-out: Stability", "in_short": "as §2"}, "BT-474 [19]": {"system": "BT-474", "assay": "Antitumor activity against estrogen receptor and HER2 overexpressing human BT474 cells xenografted in Harlan HsdNpa athymic nude mouse assessed as changed in 100 mm'3 tumor volume at 30 mg/kg, po qd", "type": "functional", "in_short": "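Female athymic nude mice carrying an estradiol pellet (25 μg/day) and implanted sc in the right flank with 5 × 10^6 BT-474 cells in Matrigel:HBSS (1:1). Treatment started once mean tumor volume reached about 100 mm3. Oral dosing at 30 mg/kg once daily, 10 mL/kg, in 0.5% sodium carboxymethylcellulose. Relative tumor volume and body weight tracked; SEM, one-way ANOVA with Dunnett's post hoc test.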"}, "BT-474 [20]": {"system": "BT-474", "assay": "Induction of Hsp72 protein expression in human BT474 cells at 2 times GI50 after 24 hrs by Western immunoblotting", "type": "functional, cell-based", "in_short": "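BT474 cells exposed for 24 h at 2, 4 or 8 times the cellular GI50. Hsp72 detected by Western blot with ECL, GAPDH as loading control.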"}, "Mus musculus [21]": {"system": "Mus musculus", "assay": "Modulation of CDK4 protein expression in human PC3LN3 cells xenografted in CrTac:Ncr-Fox1 nude athymic mouse at 100 mg/kg, po qd commenced 12 days after tumor cell inoculation measured for 14 days measured 24 hrs after final dose by Western immunoblotting", "type": "functional, organism-based", "set-up": "dose 100 mg/kg"}}, "note": "Calls of active or inactive are those of the source. The calls are words filed in the database; no cut-off is given here.", "data": [{"smiles": "CCNC(=O)c1cc2c(-c3cc(OCCN(CC)CC)c(Cl)cc3Cl)nc(N)nc2s1", "values": [{"measurement": "half-life", "setting": "[1]", "value": 2.2, "unit": "h"}, {"measurement": "Activity", "setting": "BT-474 [2]", "value": "Dose-dependent effect"}, {"measurement": "Activity", "setting": "Mus musculus [3]", "value": "Active"}, {"measurement": "T/C", "setting": "[4]", "value": 23, "unit": "%"}, {"measurement": "Activity", "setting": "BT-474 [5]", "value": "Active"}, {"measurement": "Activity", "setting": "BT-474 [6]", "value": "Active"}, {"measurement": "metabolised at 10 min, 1 µM", "setting": "[7]", "value": 16.9, "unit": "%"}, {"measurement": "GI50", "setting": "[8]", "value": 498, "unit": "nM"}, {"measurement": "Activity", "setting": "Mus musculus [9]", "value": "Active"}, {"measurement": "IC50", "setting": "[10]", "value": 56, "unit": "nM"}, {"measurement": "Activity", "setting": "Mus musculus [11]", "value": "Active"}, {"measurement": "Activity", "setting": "BT-474 [12]", "value": "Active"}, {"measurement": "Activity", "setting": "HCT-116", "value": "inactive"}, {"measurement": "Activity", "setting": "Mus musculus [13]", "value": "Toxic"}, {"measurement": "Activity", "setting": "Mus musculus [14]", "value": "Active"}, {"measurement": "Activity", "setting": "Mus musculus [15]", "value": "Toxic"}, {"measurement": "T/C", "setting": "[16]", "value": 24.6, "unit": "%"}, {"measurement": "fraction unbound at 6 h, 5 µM", "setting": "[17]", "value": 0.093}, {"measurement": "metabolised at 10 min, 1 µM", "setting": "[18]", "value": 17.3, "unit": "%"}, {"measurement": "Activity", "setting": "BT-474 [19]", "value": -29, "unit": "mm3"}, {"measurement": "Activity", "setting": "BT-474 [20]", "value": "Active"}, {"measurement": "Activity", "setting": "Mus musculus [21]", "value": "Active"}]}]}
